Assay results: ChEMBL document CHEMBL4257503, “N-Acetyl-3-aminopyrazoles block the non-canonical NF-kB cascade by selectively inhibiting NIK” (Medchemcomm, 2018)

Legend:
[1] = molecular target: T1, Mitogen-activated protein kinase kinase kinase 14 (Homo sapiens, UniProt Q99558); experiment: Inhibition of recombinant human full-length N-terminal GST-fused/His6-tagged NIK (M1 to P947 residues) expressed in Sf9 insect cells using AKDVDQGSLCTSFVGTLQY peptide as substrate measured after 60 mins by ADP-Glo kinase assay
Target sequence in this assay (Q99558 whole entry, the tested form may be a part): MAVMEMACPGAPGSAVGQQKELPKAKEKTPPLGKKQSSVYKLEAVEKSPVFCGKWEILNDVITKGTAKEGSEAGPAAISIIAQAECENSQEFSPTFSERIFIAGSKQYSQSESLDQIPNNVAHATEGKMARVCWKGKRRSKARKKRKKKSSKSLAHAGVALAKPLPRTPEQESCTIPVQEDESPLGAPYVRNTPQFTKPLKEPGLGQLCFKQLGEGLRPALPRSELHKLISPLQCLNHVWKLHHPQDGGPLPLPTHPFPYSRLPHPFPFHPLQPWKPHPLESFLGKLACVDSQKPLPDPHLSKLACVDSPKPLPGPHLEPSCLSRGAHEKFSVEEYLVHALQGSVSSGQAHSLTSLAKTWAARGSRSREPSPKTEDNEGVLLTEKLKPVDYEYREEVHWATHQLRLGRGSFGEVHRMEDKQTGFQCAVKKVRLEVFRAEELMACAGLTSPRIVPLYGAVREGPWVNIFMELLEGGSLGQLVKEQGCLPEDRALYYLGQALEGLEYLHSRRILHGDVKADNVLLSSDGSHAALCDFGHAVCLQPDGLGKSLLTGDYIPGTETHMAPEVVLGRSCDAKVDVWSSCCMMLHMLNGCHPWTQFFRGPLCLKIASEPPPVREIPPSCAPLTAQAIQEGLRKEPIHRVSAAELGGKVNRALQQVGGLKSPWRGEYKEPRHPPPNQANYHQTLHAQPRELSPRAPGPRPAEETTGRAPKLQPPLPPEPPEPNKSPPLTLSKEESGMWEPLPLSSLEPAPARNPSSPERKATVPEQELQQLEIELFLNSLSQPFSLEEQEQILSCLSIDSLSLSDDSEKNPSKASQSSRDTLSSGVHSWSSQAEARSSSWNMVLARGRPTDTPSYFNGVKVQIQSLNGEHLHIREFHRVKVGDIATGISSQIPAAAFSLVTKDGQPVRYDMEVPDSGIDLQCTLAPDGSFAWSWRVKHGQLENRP

[2] = molecular target: T2, Inhibitor of nuclear factor kappa-B kinase subunit epsilon (Homo sapiens, UniProt Q14164); experiment: Inhibition of recombinant human full-length N-terminal GST-fused/His6-tagged IKKepsilon (M1 to V716 residues) expressed in Sf9 insect cells using ERLLDDRHDSGLDSMKDEE peptide as substrate measured after 60 mins by ADP-Glo kinase assay
T2 sequence (Q14164 whole entry): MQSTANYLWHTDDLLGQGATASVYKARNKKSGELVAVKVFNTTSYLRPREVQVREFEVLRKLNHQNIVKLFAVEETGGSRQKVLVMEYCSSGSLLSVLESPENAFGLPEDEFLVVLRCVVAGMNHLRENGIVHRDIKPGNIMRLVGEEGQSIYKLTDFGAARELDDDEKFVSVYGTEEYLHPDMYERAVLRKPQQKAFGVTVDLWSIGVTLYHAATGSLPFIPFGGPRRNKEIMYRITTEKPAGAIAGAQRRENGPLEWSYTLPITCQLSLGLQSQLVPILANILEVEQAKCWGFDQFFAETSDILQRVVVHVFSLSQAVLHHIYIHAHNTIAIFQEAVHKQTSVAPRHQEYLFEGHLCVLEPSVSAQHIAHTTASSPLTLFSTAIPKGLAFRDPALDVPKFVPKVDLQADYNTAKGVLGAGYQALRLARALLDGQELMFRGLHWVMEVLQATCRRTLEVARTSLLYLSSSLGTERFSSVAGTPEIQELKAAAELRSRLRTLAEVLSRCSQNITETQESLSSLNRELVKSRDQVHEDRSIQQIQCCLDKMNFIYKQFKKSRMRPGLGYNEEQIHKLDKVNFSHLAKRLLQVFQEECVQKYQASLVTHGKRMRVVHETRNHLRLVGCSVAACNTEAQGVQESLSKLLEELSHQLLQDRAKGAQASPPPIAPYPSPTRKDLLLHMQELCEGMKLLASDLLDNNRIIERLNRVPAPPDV

[3] = Cytotoxicity against human MDA-MB-231 cells assessed as cell viability at 100 uM after 6 hrs by CellTiter Glo luminescent assay relative to control; type: cell-based; settings: read-out: Activity
Summary of the method: (§1)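 Cells seeded at 5 x 10^3 per well and exposed for 6 h to the compound (10, 25, 50 or 100 µM) or to DMSO vehicle. Viability was read as intracellular ATP by CellTiter Glo luminescence.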

[4] = Cytotoxicity against human SKBR3 cells assessed as cell viability at 100 uM after 6 hrs by CellTiter Glo luminescent assay relative to control; type: cell-based, SK-BR-3; settings: read-out: Activity; summary of the method: as §1
Homo sapiens [5] = organism: Homo sapiens; experiment: Inhibition of NFkappaB activation in human SKBR3 cells at 100 uM after 6 hrs by dual luciferase reporter gene assay relative to control; type: cell-based
Summary of the method: (§2)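 Cells were nucleofected with the pGL4.32 NF-κB-RE firefly luciferase and pGL4.74 TK-Renilla plasmids (3 µg, 10:1 ratio) and cultured for 24 h at 37 °C. Compound (10, 25, 50 or 100 µM) was then added for 6 h. Firefly luminescence was normalised to Renilla from the same sample and expressed as % of vehicle control. Means ± SD of three independent experiments.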

[6] = molecular target: T1, Mitogen-activated protein kinase kinase kinase 14; experiment: Inhibition of NIK-induced NFkappaB activation in human EJM cells at 25 uM after 6 hrs by dual luciferase reporter gene assay relative to control; type: cell-based; summary of the method: as §2
Target sequence in this assay (Q99558 whole entry, looked up, the tested form may be a part): as the sequence (Q99558 whole entry, the tested form may be a part) above

MDA-MB-231 [7] = experiment: Inhibition of NFkappaB activation in human MDA-MB-231 cells at 100 uM after 6 hrs by dual luciferase reporter gene assay relative to control; type: cell-based; summary of the method: as §2
[8] = molecular target: T3, Inhibitor of nuclear factor kappa-B kinase subunit beta (Homo sapiens, UniProt O14920); experiment: Inhibition of recombinant human full-length N-terminal GST-fused/His6-tagged IKKbeta (M1 to S756 residues) expressed in Sf9 insect cells using ERLLDDRHDSGLDSMKDEE peptide as substrate measured after 60 mins by ADP-Glo kinase assay
T3 sequence (O14920 whole entry): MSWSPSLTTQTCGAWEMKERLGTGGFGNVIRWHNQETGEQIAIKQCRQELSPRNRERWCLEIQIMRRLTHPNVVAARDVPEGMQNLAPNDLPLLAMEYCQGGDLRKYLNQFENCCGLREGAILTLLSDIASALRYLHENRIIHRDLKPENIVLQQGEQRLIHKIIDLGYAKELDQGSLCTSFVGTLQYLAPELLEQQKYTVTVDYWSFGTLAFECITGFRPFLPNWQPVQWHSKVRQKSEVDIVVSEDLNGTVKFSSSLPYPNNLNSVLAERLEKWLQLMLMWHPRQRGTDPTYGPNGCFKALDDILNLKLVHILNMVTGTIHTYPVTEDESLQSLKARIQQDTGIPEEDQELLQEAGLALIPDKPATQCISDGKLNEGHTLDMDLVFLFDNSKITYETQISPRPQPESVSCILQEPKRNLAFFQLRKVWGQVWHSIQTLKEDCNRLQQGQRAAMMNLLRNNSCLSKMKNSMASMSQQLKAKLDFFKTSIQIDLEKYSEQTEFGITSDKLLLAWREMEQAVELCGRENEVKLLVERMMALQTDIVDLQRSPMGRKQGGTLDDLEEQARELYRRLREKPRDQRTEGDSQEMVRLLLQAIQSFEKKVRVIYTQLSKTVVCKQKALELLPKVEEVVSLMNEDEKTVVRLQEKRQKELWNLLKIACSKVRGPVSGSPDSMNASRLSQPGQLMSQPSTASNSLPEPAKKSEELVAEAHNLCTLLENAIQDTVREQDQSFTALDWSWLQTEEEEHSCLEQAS

[9] = Cytotoxicity against human EJM cells assessed as cell viability at 25 uM after 6 hrs by CellTiter Glo luminescent assay relative to control; type: cell-based; settings: read-out: Activity; summary of the method: as §1
[10] = molecular target: T4, Inhibitor of nuclear factor kappa-B kinase subunit alpha (Homo sapiens, UniProt O15111); experiment: Inhibition of recombinant full length human His-tagged IKKalpha expressed in baculovirus expression system using ERLLDDRHDSGLDSMKDEE peptide as substrate measured after 60 mins by ADP-Glo kinase assay
T4 sequence (O15111 whole entry): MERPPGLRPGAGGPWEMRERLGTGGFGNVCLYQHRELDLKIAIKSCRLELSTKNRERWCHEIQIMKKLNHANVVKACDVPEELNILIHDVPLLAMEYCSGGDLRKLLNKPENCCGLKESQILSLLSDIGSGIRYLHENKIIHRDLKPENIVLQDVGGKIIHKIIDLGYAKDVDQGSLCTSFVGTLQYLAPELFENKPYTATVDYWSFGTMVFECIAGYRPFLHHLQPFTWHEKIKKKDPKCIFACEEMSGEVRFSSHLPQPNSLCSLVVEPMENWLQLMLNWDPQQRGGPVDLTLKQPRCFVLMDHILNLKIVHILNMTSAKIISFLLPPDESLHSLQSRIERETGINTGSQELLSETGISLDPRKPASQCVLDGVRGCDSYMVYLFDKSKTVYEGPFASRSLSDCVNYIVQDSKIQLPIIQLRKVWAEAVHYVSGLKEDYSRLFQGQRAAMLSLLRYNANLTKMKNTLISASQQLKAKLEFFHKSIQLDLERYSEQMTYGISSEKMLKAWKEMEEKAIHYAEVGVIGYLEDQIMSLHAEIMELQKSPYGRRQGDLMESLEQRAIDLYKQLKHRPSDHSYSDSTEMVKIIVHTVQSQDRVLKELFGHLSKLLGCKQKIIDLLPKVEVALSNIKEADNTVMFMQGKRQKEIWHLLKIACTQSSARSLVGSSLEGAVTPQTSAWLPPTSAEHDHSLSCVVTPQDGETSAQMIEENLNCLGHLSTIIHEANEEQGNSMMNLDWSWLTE
Summary of the method: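 Recombinant human IKKα, peptide substrate 100 µM, enzyme 8 ng/µL, ATP 1 µM in Tris-HCl pH 7.5 buffer with MgCl2, MnCl2, DTT, Na3VO4, BSA; 25°C, 60 min; ADP-Glo luminescence. Ten concentrations 0.005–100 µM; IC50 by nonlinear regression; means ± SD of three independent experiments.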

[11] = molecular target: T1, Mitogen-activated protein kinase kinase kinase 14; experiment: Inhibition of NIK-induced NFkappaB activation in human EJM cells at 20 uM after 6 hrs by dual luciferase reporter gene assay relative to control; type: cell-based
Target sequence in this assay (Q99558 whole entry, looked up, the tested form may be a part): as the sequence (Q99558 whole entry, the tested form may be a part) above

[12] = Cytotoxicity against human MDA-MB-231 cells assessed as cell viability at 50 uM after 6 hrs by CellTiter Glo luminescent assay relative to control; type: cell-based; settings: read-out: Activity; summary of the method: as §1
[13] = Cytotoxicity against human EJM cells assessed as cell viability at 20 uM after 6 hrs by CellTiter Glo luminescent assay relative to control; type: cell-based; settings: read-out: Activity
[14] = Cytotoxicity against human SKBR3 cells assessed as cell viability at 50 uM after 6 hrs by CellTiter Glo luminescent assay relative to control; type: cell-based, SK-BR-3; settings: read-out: Activity; summary of the method: as §1
Homo sapiens [15] = organism: Homo sapiens; experiment: Inhibition of NFkappaB activation in human SKBR3 cells at 50 uM after 6 hrs by dual luciferase reporter gene assay relative to control; type: cell-based; summary of the method: as §2
MDA-MB-231 [16] = experiment: Inhibition of NFkappaB activation in human MDA-MB-231 cells at 50 uM after 6 hrs by dual luciferase reporter gene assay relative to control; type: cell-based; summary of the method: as §2
[17] = molecular target: T1, Mitogen-activated protein kinase kinase kinase 14; experiment: Inhibition of NIK-induced NFkappaB activation in human EJM cells at 50 uM after 6 hrs by dual luciferase reporter gene assay relative to control; type: cell-based; summary of the method: as §2
Target sequence in this assay (Q99558 whole entry, looked up, the tested form may be a part): as the sequence (Q99558 whole entry, the tested form may be a part) above

[18] = Cytotoxicity against human EJM cells assessed as cell viability at 50 uM after 6 hrs by CellTiter Glo luminescent assay relative to control; type: cell-based; settings: read-out: Activity; summary of the method: as §1
[19] = Cytotoxicity against human MDA-MB-231 cells assessed as cell viability at 1 uM after 6 hrs by CellTiter Glo luminescent assay relative to control; type: cell-based; settings: read-out: Activity
[20] = Cytotoxicity against human EJM cells assessed as cell viability at 1 uM after 6 hrs by CellTiter Glo luminescent assay relative to control; type: cell-based; settings: read-out: Activity
[21] = Cytotoxicity against human SKBR3 cells assessed as cell viability at 1 uM after 6 hrs by CellTiter Glo luminescent assay relative to control; type: cell-based, SK-BR-3; settings: read-out: Activity
Homo sapiens [22] = organism: Homo sapiens; experiment: Inhibition of NFkappaB activation in human SKBR3 cells at 1 uM after 6 hrs by dual luciferase reporter gene assay relative to control; type: cell-based
MDA-MB-231 [23] = experiment: Inhibition of NFkappaB activation in human MDA-MB-231 cells at 1 uM after 6 hrs by dual luciferase reporter gene assay relative to control; type: cell-based
[24] = Cytotoxicity against human EJM cells assessed as cell viability at 100 uM after 6 hrs by CellTiter Glo luminescent assay relative to control; type: cell-based; settings: read-out: Activity; summary of the method: as §1
[25] = molecular target: T1, Mitogen-activated protein kinase kinase kinase 14; experiment: Inhibition of NIK-induced NFkappaB activation in human EJM cells at 100 uM after 6 hrs by dual luciferase reporter gene assay relative to control; type: cell-based; summary of the method: as §2
Target sequence in this assay (Q99558 whole entry, looked up, the tested form may be a part): as the sequence (Q99558 whole entry, the tested form may be a part) above

| Structure (SMILES) | IC50 [1] [µM] | IC50 [2] [µM] | viability at 6 h, 100 µM [3] [%] | viability at 6 h, 100 µM [4] [%] | inhibition (Homo sapiens [5]) [%] | inhibition (MDA-MB-231 [7]) [%] | IC50 [8] [µM] | IC50 [10] [µM] | viability at 6 h, 50 µM [12] [%] | inhibition (MDA-MB-231 [16]) [%] | inhibition [17] [%] | viability at 6 h, 50 µM [18] [%] | other results |
| --- | --- | --- | --- | --- | --- | --- | --- | --- | --- | --- | --- | --- | --- |
| Cc1nn(C(=O)C2CCCCC2)c(N)c1-c1ccc(Cl)c(Cl)c1 | 3.3 | > 100 | ≥ 80 | ≥ 80 | 3.7 | 2.36 | > 100 | > 100 |  |  |  |  | inhibition [6]: 94.7%; viability at 6 h, 25 µM [9]: ≥ 80% |
| Cc1nn(C(=O)C2CCC2)c(N)c1-c1ccc(Cl)c(Cl)c1 | 2.9 | > 100 | ≥ 80 | ≥ 80 | 5.2 | 2.36 | > 100 | > 100 |  |  |  |  | inhibition [6]: 96.2%; viability at 6 h, 25 µM [9]: ≥ 80% |
| O=C(Nc1cc(Cl)c2c(c1)[nH]c1cnccc12)c1cccnc1 | > 100 | > 100 |  |  |  |  | 0.09 | > 100 | ≥ 80 | 87.9 |  |  | inhibition [11]: 89.3%; viability at 6 h, 20 µM [13]: ≥ 80%; viability at 6 h, 50 µM [14]: ≥ 80%; inhibition (Homo sapiens [15]): 3.6% |
| Cc1nn(C(=O)c2ccccc2)c(N)c1-c1ccc(Cl)c(Cl)c1 | 23 | > 100 | ≥ 80 | ≥ 80 | 0.31 | 13.8 | > 100 | > 100 |  |  | 75.2 | ≥ 80 |  |
| COCCOc1cnc(N)nc1-c1c[nH]c2ccc(C#CC(C)(C)O)cc12 | 0.07 | > 100 |  |  |  |  | > 100 | > 100 |  |  |  |  | viability at 6 h, 1 µM [19]: ≥ 80%; viability at 6 h, 1 µM [20]: ≥ 80%; viability at 6 h, 1 µM [21]: ≥ 80%; inhibition (Homo sapiens [22]): 2.3%; inhibition (MDA-MB-231 [23]): 7.1% |
| Cc1n[nH]c(N)c1-c1ccc(Cl)cc1 | 61.1 | > 100 |  | ≥ 80 | 4.2 |  | 37.9 | > 100 | ≥ 80 | 29.9 | 10.4 | ≥ 80 |  |
| Cc1nn(C(=O)C2CC2)c(N)c1-c1ccc(Cl)c(Cl)c1 | 24.3 | > 100 |  |  |  |  | > 100 | > 100 | ≥ 80 | 5.8 |  |  | viability at 6 h, 100 µM [24]: ≥ 80%; viability at 6 h, 50 µM [14]: ≥ 80%; inhibition [25]: 68.9%; inhibition (Homo sapiens [15]): 3.66% |
| CCC(=O)n1nc(C)c(-c2ccc(Cl)c(Cl)c2)c1N | 27.4 | > 100 | ≥ 80 | ≥ 80 | -3.14 | 10.3 | > 100 | > 100 |  |  | 66.8 | ≥ 80 |  |
